Values after ≈ are worked out from the molar mass of the structure shown. Active and inactive are the calls of the source. The rule behind the calls is not given here.
Columns and labels:
[1] = tested on: MCF7; assay: Cytotoxicity against human MCF7 after 3 days by SRB assay; format: functional, cell-based; conditions: MCF7, 72 h
[2] = tested on: NCI-H460; assay: Cytotoxicity against human H460 after 3 days by SRB assay; format: functional, cell-based; conditions: NCI-H460, 72 h
[3] = tested on: SF-268; assay: cells; format: functional, cell-based; conditions: Homo sapiens, SF-268, 72 h
[4] = (§1) Toxicity in brine shrimp; format: organism-based; conditions: artemia, in vivo
How it was run: (§2)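 Brine shrimp lethality. LC50 in μg/mL, taken from single experiments with four concentrations, each run in triplicate.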

[5] = tested on: Micrococcus luteus; assay: Antimicrobial activity against Micrococcus luteus after 3 days; format: functional; conditions: 72 h
[6] = tested on: Mycolicibacterium smegmatis; assay: Antimicrobial activity against Mycobacterium smegmatis after 3 days; format: functional; conditions: 72 h
[7] = tested on: Saccharomyces cerevisiae; assay: Antimicrobial activity against Saccharomyces cerevisiae after 3 days; format: functional; conditions: 72 h
[8] = tested on: Aspergillus niger; assay: Antimicrobial activity against Aspergillus niger after 3 days; format: functional; conditions: 72 h
[9] = organism: Rattus norvegicus; assay: Displacement of [3H]flunitrazepam from GABAA in rat cerebral cortical 10 uM
How it was run: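 Rat cortical membrane homogenate in 50 mM sodium phosphate/200 mM NaCl pH 7.4. Duplicates, 500 μL final volume: 50 μg protein, test compound 10 μM, 1.0 μM GABA, 1.0 nM [3H]flunitrazepam. Nonspecific binding defined with 10 μM clonazepam. After 1 h at rt, filtered over PEI-soaked GF/B and counted. Net binding change versus basal is given as % of the 10 μM allopregnanolone response.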

[10] = organism: Rattus norvegicus; assay: Displacement of […] from GABAA in rat cerebral cortical at 10 uM
How it was run: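 Rat cerebral cortex membranes (sucrose homogenate, differential centrifugation, washed in 50 mM sodium phosphate/200 mM NaCl pH 7.4). Duplicate wells, 500 μL final volume: 50 μg protein, test compound 10 μM, 5.0 μM GABA, 2.0 nM [35S]TBPS. Nonspecific binding defined with 200 μM picrotoxin. Incubation 1 h at rt, then GF/B vacuum filtration and scintillation counting. Net change versus basal is reported as % of 10 μM allopregnanolone.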

[11] = tested on: Artemia; assay: as §1; format: organism-based; conditions: in vivo; how it was run: as §2

CN[C@H]1CCc2cc(O)c(OC)c(OC)c2-c2ccc(OC)c(=O)cc21
EC50 [1]: 790 nM
EC50 [2]: 1100 nM
EC50 [3]: 3.2 µM
LC50 [4]: 71.5 µg/mL (≈ 200 µM)
MIC [5]: > 500 µg/mL
MIC [6]: > 500 µg/mL
MIC [7]: > 500 µg/mL
MIC [8]: > 500 µg/mL

CC(=O)[C@H]1CC[C@H]2[C@@H]3CC[C@H]4C[C@H](O)CC[C@]4(C)[C@H]3CC[C@]12C
Activity [9]: Active
Activity [10]: Active

COc1cc2c(c(OC)c1OC)-c1ccc(OC)c(=O)cc1[C@@H](NC(C)=O)CC2 (stereo in doubt; 1) [COLCHICINE]
EC50 [1]: 16 nM
EC50 [2]: 30 nM
EC50 [3]: 0.025 µM
LC50 [4]: 3.7 µg/mL (≈ 9.26 µM)
MIC [5]: > 500 µg/mL
MIC [6]: > 500 µg/mL
MIC [7]: > 500 µg/mL
MIC [8]: > 500 µg/mL

COC1=C2c3ccc(OC)c(=O)cc3[C@H]3CC4(C)N3C24C=C(O)C1=O (stereo not given in full) [DEMECOLCINONE]
EC50 [1]: 28700 nM
EC50 [2]: 31300 nM
EC50 [3]: 28.4 µM
LC50 [4]: 79.3 µg/mL (≈ 234 µM)
MIC [5]: > 500 µg/mL
MIC [6]: > 500 µg/mL
MIC [7]: > 500 µg/mL
MIC [8]: > 500 µg/mL

COc1ccc2c(c1O)[C@@H](NC(C)=O)CCc1cc(OC)c(OC)c(OC)c1-2
EC50 [1]: 200 nM
EC50 [2]: 260 nM
EC50 [3]: 0.37 µM
LC50 [4]: 48.8 µg/mL (≈ 126 µM)
MIC [5]: > 500 µg/mL
MIC [6]: > 500 µg/mL
MIC [7]: > 500 µg/mL
MIC [8]: > 500 µg/mL
Activity [9]: 50%
Activity [10]: 50%

COc1c(O)cc2c(c1OC)-c1ccc(OC)c(=O)cc1[C@@H](NC(C)=O)CC2 [3-DESMETHYLCOLCHICIN]
LC50 [4]: 74.6 µg/mL (≈ 194 µM)

CC[C@@]1(O)C(=O)OCc2c1cc1n(c2=O)Cc2cc3ccccc3nc2-1 [CAMPTOTHECIN]
EC50 [1]: 72 nM
EC50 [2]: 6.9 nM
EC50 [3]: 0.059 µM

CN[C@H]1CCc2cc(OC)c(OC)c(OC)c2-c2ccc(OC)c(=O)cc21 [DEMECOLCINE]
EC50 [1]: 600 nM
EC50 [2]: 690 nM
EC50 [3]: 6.2 µM
LC50 [4]: 61 µg/mL (≈ 164 µM)
MIC [5]: > 500 µg/mL
MIC [6]: > 500 µg/mL
MIC [7]: > 500 µg/mL
MIC [8]: > 500 µg/mL

COC1=C[C@@H]2C3=C([C@@H]2C1=O)[C@@H](NC(C)=O)CCc1cc(OC)c(OC)c(OC)c13
EC50 [1]: 1500 nM
EC50 [2]: 2100 nM
EC50 [3]: 3.2 µM
LC50 [4]: 74.6 µg/mL (≈ 187 µM)
MIC [5]: > 500 µg/mL
MIC [6]: > 500 µg/mL
MIC [7]: > 500 µg/mL
MIC [8]: > 500 µg/mL

CN[C@H]1CCc2cc(O)c(O)c(OC)c2-c2ccc(OC)c(=O)cc21
EC50 [1]: 130000 nM
EC50 [2]: 216000 nM
EC50 [3]: 80.2 µM
LC50 [4]: 88.2 µg/mL (≈ 257 µM)
MIC [5]: > 500 µg/mL
MIC [6]: > 500 µg/mL
MIC [7]: > 500 µg/mL
MIC [8]: > 500 µg/mL

COc1cc2c(c(OC)c1OC)-c1ccc(OC)c(=O)cc1[C@@H](NC(C)=O)CC2 (stereo in doubt) [COLCHICINE]
LC50 [11]: 2.8 µg/mL (≈ 7.01 µM)

COc1c2c(cc3c1-c1ccc(OC)c(=O)cc1[C@@H](NC(C)=O)CC3)OCO2
EC50 [1]: 61 nM
EC50 [2]: 59 nM
EC50 [3]: 0.097 µM
LC50 [4]: 7.7 µg/mL (≈ 20.1 µM)
MIC [5]: > 500 µg/mL
MIC [6]: > 500 µg/mL
MIC [7]: > 500 µg/mL
MIC [8]: > 500 µg/mL
Activity [9]: 50%
Activity [10]: 50%

From ChEMBL document CHEMBL1142575, “New colchicinoids from a native Jordanian meadow saffron, colchicum brachyphyllum: isolation of the first naturally occurring dextrorotatory colchicinoid” (J Nat Prod, 2005)
